Measured values published in ChEMBL document CHEMBL1124553, “Brain-specific chemical delivery systems for beta-lactam antibiotics. In vitro and in vivo studies of some dihydropyridine and dihydroisoquinoline derivatives of benzylpenicillin in rats” (J Med Chem, 1989).

What was measured:
[1] = Half-life for disappearance of compound from dog whole blood; format: ADME, organism-based, Canis lupus familiaris
Method in brief: (§1)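 Freshly collected whole blood, or 10% w/v brain homogenate in pH 7.4 phosphate buffer (ionic strength 0.15), was prewarmed to 37 °C. Compound was spiked from an 8 mM DMSO stock to 40 µM final. Timed samples were quenched in 8% DMSO/acetonitrile, centrifuged, filtered and analyzed by reversed-phase C8 HPLC with UV detection. K came from linear regression of log peak height versus time, with t1/2 derived from it. Values are mean ± SE of three determinations in different animal samples.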

[2] = Half-life for disappearance of compound from human whole blood; format: ADME, organism-based; method in brief: as §1
[3] = Half-life for disappearance of compound from rabbit 10% brain homogenate; format: ADME, Oryctolagus cuniculus; method in brief: as §1
[4] = Half-life for disappearance of compound from rabbit whole blood; format: ADME, organism-based, Oryctolagus cuniculus; method in brief: as §1
[5] = Half-life for disappearance of compound from rat 10% brain homogenate; format: ADME; method in brief: as §1
Rattus norvegicus [6] = species on record: Rattus norvegicus; test: Half-life for disappearance of compound from rat whole blood; Compound was unstable; format: ADME, organism-based; settings: in vitro; method in brief: as §1
Rattus norvegicus [7] = species on record: Rattus norvegicus; test: Pseudo first-order rate constant (K) for disappearance of compound from rat whole blood; Compound was unstable; format: ADME, organism-based
Method in brief: (§2)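 Freshly collected whole blood (rat trunk blood; rabbit) or 10% w/v brain homogenate made in pH 7.4 phosphate buffer (μ = 0.15), prewarmed to 37 °C. Compound added from 8 mM DMSO stock to a final 40 μM. Timed 0.3 mL samples were quenched in 8% DMSO/acetonitrile, centrifuged, filtered and analysed by reversed-phase C8 HPLC-UV. K came from linear regression of log peak height versus time; n=3 animal samples.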

Canis familiaris = species on record: Canis familiaris; test: Pseudo first-order rate constant (K) for disappearance of compound from dog whole blood; format: ADME, organism-based, Canis lupus familiaris; method in brief: as §1
Homo sapiens = species on record: Homo sapiens; test: Pseudo first-order rate constant (K) for disappearance of compound from human whole blood; format: ADME, organism-based; method in brief: as §1
Oryctolagus cuniculus [8] = species on record: Oryctolagus cuniculus; test: Pseudo first-order rate constant (K) for disappearance of compound from rabbit 10% brain homogenate; format: ADME; method in brief: as §2
Oryctolagus cuniculus [9] = species on record: Oryctolagus cuniculus; test: Pseudo first-order rate constant (K) for disappearance of compound from rabbit whole blood; format: ADME, organism-based; method in brief: as §2
Rattus norvegicus [10] = species on record: Rattus norvegicus; test: Pseudo first-order rate constant (K) for disappearance of compound from rat 10% brain homogenate; format: ADME; method in brief: as §2
Rattus norvegicus [11] = test: Concentration of compound in rat kidney after intravenous injection of 20 mg/kg benzyl-penicillin after 1 min; format: functional, organism-based; design: dose 20 mg/kg
Method in brief: (§3)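 Male Sprague-Dawley rats (200-250 g), conscious, received 60 µmol/kg (equimolar to 20 mg/kg benzylpenicillin) by tail-vein injection. Benzylpenicillin K was given in water/ethanol/propylene glycol, and the delivery systems in ethanol:propylene glycol 7:3, at 20 mg/mL. Rats were decapitated at set times (4-6 per point), with trunk blood heparinized and brain, kidney, liver and lung frozen. Benzylpenicillin was measured by disk microbioassay (Bacillus subtilis ATCC 6633) after >5-volume sterile-water dilution or homogenization, against matrix calibration curves; assay limit 0.05 µg/mL.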

Rattus norvegicus [12] = test: Concentration of compound in rat kidney after intravenous injection of 20 mg/kg benzyl-penicillin after 20 min; format: functional, organism-based; design: dose 20 mg/kg; method in brief: as §3
Rattus norvegicus [13] = test: Concentration of compound in rat kidney after intravenous injection of 20 mg/kg benzyl-penicillin after 3 min; format: functional, organism-based; design: dose 20 mg/kg; method in brief: as §3
Rattus norvegicus [14] = test: Concentration of compound in rat kidney after intravenous injection of 20 mg/kg benzyl-penicillin after 40 min; format: functional, organism-based; design: dose 20 mg/kg; method in brief: as §3
Rattus norvegicus [15] = test: Concentration of compound in rat kidney after intravenous injection of 20 mg/kg benzyl-penicillin after 5 min; format: functional, organism-based; design: dose 20 mg/kg; method in brief: as §3
Rattus norvegicus [16] = test: Concentration of compound in rat kidney after intravenous injection of 20 mg/kg benzyl-penicillin after 60 min; format: functional, organism-based; design: dose 20 mg/kg; method in brief: as §3
Rattus norvegicus [17] = test: Concentration of compound in rat kidney after intravenous injection of 20 mg/kg benzyl-penicillin after 10 min; format: functional, organism-based; design: dose 20 mg/kg; method in brief: as §3
Rattus norvegicus [18] = test: Concentration of compound in rat liver after intravenous injection of 20 mg/kg benzyl-penicillin after 1 min; format: functional, organism-based; design: dose 20 mg/kg; method in brief: as §3
Rattus norvegicus [19] = test: Concentration of compound in rat liver after intravenous injection of 20 mg/kg benzyl-penicillin after 10 min; format: functional, organism-based; design: dose 20 mg/kg; method in brief: as §3
Rattus norvegicus [20] = test: Concentration of compound in rat liver after intravenous injection of 20 mg/kg benzyl-penicillin after 20 min; format: functional, organism-based; design: dose 20 mg/kg; method in brief: as §3
Rattus norvegicus [21] = test: Concentration of compound in rat liver after intravenous injection of 20 mg/kg benzyl-penicillin after 3 min; format: functional, organism-based; design: dose 20 mg/kg; method in brief: as §3
Rattus norvegicus [22] = test: Concentration of compound in rat liver after intravenous injection of 20 mg/kg benzyl-penicillin after 40 min; format: functional, organism-based; design: dose 20 mg/kg; method in brief: as §3
Rattus norvegicus [23] = test: Concentration of compound in rat liver after intravenous injection of 20 mg/kg benzyl-penicillin after 5 min; format: functional, organism-based; design: dose 20 mg/kg; method in brief: as §3
Rattus norvegicus [24] = test: Concentration of compound in rat blood after intravenous injection of 20 mg/kg benzyl-penicillin after 1 min; format: functional, organism-based; design: dose 20 mg/kg; method in brief: as §3
Rattus norvegicus [25] = test: Concentration of compound in rat blood after intravenous injection of 20 mg/kg benzyl-penicillin after 10 min; format: functional, organism-based; design: dose 20 mg/kg; method in brief: as §3
Rattus norvegicus [26] = test: Concentration of compound in rat blood after intravenous injection of 20 mg/kg benzyl-penicillin after 20 min; format: functional, organism-based; design: dose 20 mg/kg; method in brief: as §3
Rattus norvegicus [27] = test: Concentration of compound in rat blood after intravenous injection of 20 mg/kg benzyl-penicillin after 3 min; format: functional, organism-based; design: dose 20 mg/kg; method in brief: as §3
Rattus norvegicus [28] = test: Concentration of compound in rat blood after intravenous injection of 20 mg/kg benzyl-penicillin after 40 min; format: functional, organism-based; design: dose 20 mg/kg; method in brief: as §3
Rattus norvegicus [29] = test: Concentration of compound in rat blood after intravenous injection of 20 mg/kg benzyl-penicillin after 5 min; format: functional, organism-based; design: dose 20 mg/kg; method in brief: as §3
Rattus norvegicus [30] = test: Concentration of compound in rat blood after intravenous injection of 20 mg/kg benzyl-penicillin after 60 min; format: functional, organism-based; design: dose 20 mg/kg; method in brief: as §3
Rattus norvegicus [31] = test: Concentration of compound in rat brain after intravenous injection of 20 mg/kg benzyl-penicillin after 1 min; format: functional, organism-based; design: dose 20 mg/kg; method in brief: as §3
Rattus norvegicus [32] = test: Concentration of compound in rat brain after intravenous injection of 20 mg/kg benzyl-penicillin after 10 min; format: functional, organism-based; design: dose 20 mg/kg; method in brief: as §3
Rattus norvegicus [33] = test: Concentration of compound in rat brain after intravenous injection of 20 mg/kg benzyl-penicillin after 20 min; format: functional, organism-based; design: dose 20 mg/kg; method in brief: as §3
Rattus norvegicus [34] = test: Concentration of compound in rat brain after intravenous injection of 20 mg/kg benzyl-penicillin after 3 min; format: functional, organism-based; design: dose 20 mg/kg; method in brief: as §3
Rattus norvegicus [35] = test: Concentration of compound in rat brain after intravenous injection of 20 mg/kg benzyl-penicillin after 40 min; format: functional, organism-based; design: dose 20 mg/kg; method in brief: as §3
Rattus norvegicus [36] = test: Concentration of compound in rat brain after intravenous injection of 20 mg/kg benzyl-penicillin after 5 min; format: functional, organism-based; design: dose 20 mg/kg; method in brief: as §3
Rattus norvegicus [37] = test: Concentration of compound in rat liver after intravenous injection of 20 mg/kg benzyl-penicillin after 60 min; format: functional, organism-based; design: dose 20 mg/kg; method in brief: as §3
Rattus norvegicus [38] = test: Concentration of compound in rat lung after intravenous injection of 20 mg/kg benzyl-penicillin after 1 min; format: functional, organism-based; design: dose 20 mg/kg; method in brief: as §3
Rattus norvegicus [39] = test: Concentration of compound in rat lung after intravenous injection of 20 mg/kg benzyl-penicillin after 10 min; format: functional, organism-based; design: dose 20 mg/kg; method in brief: as §3
Rattus norvegicus [40] = test: Concentration of compound in rat lung after intravenous injection of 20 mg/kg benzyl-penicillin after 20 min; format: functional, organism-based; design: dose 20 mg/kg; method in brief: as §3
Rattus norvegicus [41] = test: Concentration of compound in rat lung after intravenous injection of 20 mg/kg benzyl-penicillin after 3 min; format: functional, organism-based; design: dose 20 mg/kg; method in brief: as §3
Rattus norvegicus [42] = test: Concentration of compound in rat lung after intravenous injection of 20 mg/kg benzyl-penicillin after 40 min; format: functional, organism-based; design: dose 20 mg/kg; method in brief: as §3
Rattus norvegicus [43] = test: Concentration of compound in rat lung after intravenous injection of 20 mg/kg benzyl-penicillin after 5 min; format: functional, organism-based; design: dose 20 mg/kg; method in brief: as §3
Rattus norvegicus [44] = test: Concentration of compound in rat lung after intravenous injection of 20 mg/kg benzyl-penicillin after 60 min; format: functional, organism-based; design: dose 20 mg/kg; method in brief: as §3
Rattus norvegicus [45] = test: Concentration of compound in rat brain after intravenous injection of 20 mg/kg benzyl-penicillin after 60 min; format: functional, organism-based; design: dose 20 mg/kg; method in brief: as §3

Compound: CN1C=CCC(C(=O)OCCOC(=O)C2N3C(=O)C(NC(=O)Cc4ccccc4)C3SC2(C)C)=C1 (configuration not stated)
- half-life [1]: 4.1 min
- half-life [2]: 16.2 min
- half-life [3]: 4 min
- half-life [4]: 0.8 min
- half-life [5]: 2.4 min
- T1/2 (Rattus norvegicus [6]): Unstable
- K (Rattus norvegicus [7]): Unstable
- K (Canis familiaris): 0.168 min⁻¹
- K (Homo sapiens): 0.043 min⁻¹
- K (Oryctolagus cuniculus [8]): 0.174 min⁻¹
- K (Oryctolagus cuniculus [9]): 0.903 min⁻¹
- K (Rattus norvegicus [10]): 0.296 min⁻¹
- Concentration (Rattus norvegicus [11]): 37.9 µg/mL
- Concentration (Rattus norvegicus [12]): 10.3 µg/mL
- Concentration (Rattus norvegicus [13]): 56.4 µg/mL
- Concentration (Rattus norvegicus [14]): 3.4 µg/mL
- Concentration (Rattus norvegicus [15]): 54.6 µg/mL
- Concentration (Rattus norvegicus [16]): 2.1 µg/mL
- Concentration (Rattus norvegicus [17]): 30.3 µg/mL
- Concentration (Rattus norvegicus [18]): 11.1 µg/mL
- Concentration (Rattus norvegicus [19]): 11.4 µg/mL
- Concentration (Rattus norvegicus [20]): 4.7 µg/mL
- Concentration (Rattus norvegicus [21]): 10.9 µg/mL
- Concentration (Rattus norvegicus [22]): 1.5 µg/mL
- Concentration (Rattus norvegicus [23]): 12.6 µg/mL
- Concentration (Rattus norvegicus [24]): 22.7 µg/mL
- Concentration (Rattus norvegicus [25]): 5.6 µg/mL
- Concentration (Rattus norvegicus [26]): 1.9 µg/mL
- Concentration (Rattus norvegicus [27]): 9 µg/mL
- Concentration (Rattus norvegicus [28]): 0.7 µg/mL
- Concentration (Rattus norvegicus [29]): 10.7 µg/mL
- Concentration (Rattus norvegicus [30]): 0.3 µg/mL
- Concentration (Rattus norvegicus [31]): 8.8 µg/mL
- Concentration (Rattus norvegicus [32]): 3.9 µg/mL
- Concentration (Rattus norvegicus [33]): 2.4 µg/mL
- Concentration (Rattus norvegicus [34]): 3.5 µg/mL
- Concentration (Rattus norvegicus [35]): 1.1 µg/mL
- Concentration (Rattus norvegicus [36]): 3.7 µg/mL
- Concentration (Rattus norvegicus [37]): 0.6 µg/mL
- Concentration (Rattus norvegicus [38]): 37.7 µg/mL
- Concentration (Rattus norvegicus [39]): 24.5 µg/mL
- Concentration (Rattus norvegicus [40]): 7.2 µg/mL
- Concentration (Rattus norvegicus [41]): 32.4 µg/mL
- Concentration (Rattus norvegicus [42]): 5 µg/mL
- Concentration (Rattus norvegicus [43]): 31.2 µg/mL
- Concentration (Rattus norvegicus [44]): 2.8 µg/mL
- Concentration (Rattus norvegicus [45]): 0.7 µg/mL
